# Source: PubChem BioAssay (several laboratories)
# CHT allo act: CHT positive allosteric modulators, primary screen, cell-based, membrane potential dye, choline EC20; High affinity choline transporter 1 (Homo sapiens), Q9GZV3; CHT-expressing cells; active compounds read high; LV-AA mutant CHT in HEK293 cells; B-score at 10 µM; hit rate 0.49% among 310,000; AID 488977, 2010;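 active means initial fluorescence not abnormally high and integrated response B-score, plate-corrected, over 3 SD above library mean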
# Target sequence (Q9GZV3 whole entry, looked up): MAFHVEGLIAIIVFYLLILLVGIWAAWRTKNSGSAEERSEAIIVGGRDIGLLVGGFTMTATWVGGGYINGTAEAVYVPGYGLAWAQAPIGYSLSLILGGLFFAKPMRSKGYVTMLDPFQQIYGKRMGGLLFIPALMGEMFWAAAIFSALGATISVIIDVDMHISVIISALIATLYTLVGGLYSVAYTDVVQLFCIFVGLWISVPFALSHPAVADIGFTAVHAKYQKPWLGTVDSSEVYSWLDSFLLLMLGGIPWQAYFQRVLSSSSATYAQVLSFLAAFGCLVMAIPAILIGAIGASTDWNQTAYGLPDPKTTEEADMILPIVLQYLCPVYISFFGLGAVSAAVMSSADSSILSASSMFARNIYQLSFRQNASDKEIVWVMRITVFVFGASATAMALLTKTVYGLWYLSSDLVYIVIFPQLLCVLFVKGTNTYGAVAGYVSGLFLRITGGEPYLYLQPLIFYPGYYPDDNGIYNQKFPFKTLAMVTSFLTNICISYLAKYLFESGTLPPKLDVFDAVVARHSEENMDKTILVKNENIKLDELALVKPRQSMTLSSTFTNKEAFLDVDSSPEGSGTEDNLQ
# NR2E3 ag-1: inhibitors of NR2E3-RetCOR corepressor binding, primary screen, NR2E3 agonist project, biochemical, TR-FRET, GST-NR2E3, biotin-RetCOR. AID 2300, 2010. Photoreceptor-specific nuclear receptor (Homo sapiens), Q9Y5X4. 1536-well. inhibition of corepressor binding, % at 4.78 µM. hit rate 0.12% among 320,000;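 active means percent inhibition above the cutoff of mean plus 3 SD of all tested compounds, set per screening campaign, cut at about 20% in these data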;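 further: 0% = DMSO wells and 100% = biotin wells as full block of FRET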
#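 Assay system: NR2E3–RetCOR corepressor complex. Quantity: 1.35 nM GST-NR2E3. Buffer or medium: pH 7.5 Tris-based buffer. Reagent: biotinylated RetCOR corepressor at 7 nM final. Schedule: 5 h at 4 °C. Detection: TR-FRET, emission read at 617 and 671 nm. Replicates: one well per compound, singlicate testing.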
# GalR3 antagonist: GalR3 antagonists in HEK293 cells, primary screen, cell-based, fluorescence readout; inhibition, % at 3 µM; HEK293 GalR3-CNG cAMP membrane potential fluorescence; galR3 body fused to GalR1 C-terminus; hit rate 0.44% among 360,000;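 active means inhibition above the screen-wide average plus 3 SD, cut at about 13% in these data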;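 further: forskolin and galanin both at EC90 stimulate the cells; cAMP rise reported by CNG channel membrane potential dye signal; 0% = forskolin plus galanin with DMSO and 100% = forskolin alone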
# NR2E3 ag-2: NR2E3 agonists in two-hybrid cells, primary screen, cell-based, luminescence, CHO-S, Gal4-NCOR/VP16-NR2E3; Photoreceptor-specific nuclear receptor (Homo sapiens), Q9Y5X4; luciferase; inhibition of corepressor binding, % at 3.98 µM; hit rate 0.35% among 360,000; AID 602229, 2012;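 active means inhibition above the mean of all tested compounds plus 3 SD, cut at about 70% in these data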;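 further: 0% = DMSO with NR2E3 transfected cells and 100% = cells lacking NR2E3 construct; higher means lower luciferase signal from less NR2E3 corepressor binding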
# COUP-TFII inh: NR2F2 transcriptional activity inhibitors, primary screen, cell-based, luciferase reporter, HEK293T, luminescence; COUP transcription factor 2 (Homo sapiens), P24468; HEK293T NGFI-A luciferase reporter; inhibition, % at 8.6 µM; hit rate 0.7% among 370,000;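 active means inhibition above a per-plate cutoff, mean inhibition of test wells between control levels plus 3 SD, cut at about 38% in these data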;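 further: cells cotransfected with COUP-TFII expression vector driving the NGFI-A reporter; 0% = median of COUP-TF2 test wells and 100% = reporter-only cells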
# CHT block: inhibitors of human choline transporter CHT | hit rate 0.86% among 310,000 | AID 488975, 2010 | CHT-expressing cells, membrane potential dye, choline response; active compounds read low | B-score at 10 µM | High affinity choline transporter 1 (Homo sapiens), Q9GZV3;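 active means B-score over 3 SD under the library average, and starting fluorescence ratio not unusually high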;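 further: choline stimulus applied at its EC90 after an EC20 pre-addition; B-score computed on integrated fluorescence ratio after choline addition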
# NR2E3 ag confirm: NR2E3 agonists, confirmation, biochemical, TR-FRET; shares compounds with NR2E3 ag-1; cell-free NR2E3 corepressor release, 5 h; activation (reported as inhibition), % at 3.98 µM; hit rate 39% among 360; in the data active means activation above about 20%
# PPARg-NCOR2 ag: agonists of PPARg-NCOR2 corepressor interaction, counter-screen for NR2E3 agonist project, biochemical, TR-FRET | shares compounds with NR2E3 ag-1 | TR-FRET PPARg-NCOR2 coregulator interaction | inhibition, % at 3.98 µM | hit rate 45% among 360 | AID 504787, 2011; in the data active means inhibition above about 20%;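 further: 0% = DMSO vehicle and 100% = wells without protein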
# Active calls of the source: *; i = inactive; . = no result shown. Sampled rows, rich in hits. Any-hit rate of the full collection: about 2.3%.
SMILES,CHT allo act,NR2E3 ag-1,GalR3 antagonist,NR2E3 ag-2,COUP-TFII inh,CHT block,NR2E3 ag confirm,PPARg-NCOR2 ag
CCOC(=O)CC[C@@H]1CC[C@]2(CCCN(C(=O)c3ccco3)C2)O1,.,.,.,.,-12.0,.,.,.
CN(c1ccc(Cl)cc1)c1cc(=O)n(C)c2ccccc12,i,21.2*,-1.3,-19.9,-27.2,i,2.5,4.8
Cc1cc(C)nc(NC(=S)Nc2cccc(F)c2)c1,i,21.0*,-0.5,-60.8,-39.7,i,-4.1,34.2*
Cc1cc(=O)[nH]c(SCC(=O)Nc2cccc(C)c2C)n1,.,.,.,.,13.1,.,.,.
CCOC(=O)C1Nc2ccc(C(=O)O)cc2C2C=CCC12 (stereo not given),i,29.6*,-7.7,-37.4,4.4,i,11.3,7.0
Nc1ccc(N2CCCCC2)c2nonc12,i,43.1*,-3.9,-43.3,-7.0,-7.62*,-15.9,-13.9
COc1ccc(C(C(=O)NC2CCCC2)N(C(=O)c2ccco2)c2ccccc2C(C)=O)cc1OC (stereo not given),i,0.0,-6.9,-17.7,19.8,i,.,.
Cc1ccc(NC(=O)OC2CCC23CCCCC3)cc1 (stereo not given),.,.,.,.,-13.5,.,.,.
COc1ccc(CCN2C(=O)C(O)=C(C(=O)c3ccco3)C2c2cccs2)cc1OC (stereo not given),i,23.8*,1.1,9.5,8.2,i,18.2,14.0
CCOC(=O)c1cc(-c2ccc(/C=C3/C(=O)N(c4ccc(C(=O)O)cc4)N=C3C)o2)ccc1Cl,i,-2.1,-11.3,-30.9,-5.7,i,.,.
COC(=O)CC[C@H](/C=C/C(=O)OC(C)(C)C)Sc1ccc(C(C)(C)C)cc1,.,.,.,.,-3.7,.,.,.
CCOC(=O)c1ccc(N2CSC3=C(C#N)C(c4cccs4)CC(=O)N3C2)cc1 (stereo not given),i,26.8*,.,-11.3,9.3,i,-5.1,37.6*
O=C(NCCN1CCC(Cc2ccccc2)CC1)C1CCCN(S(=O)(=O)c2ccccc2)C1 (stereo not given),.,.,.,.,34.4,.,.,.
C=CCn1c(SCC(=O)NCCO)nc2sc(C)c(C)c2c1=O,i,3.8,-0.7,-0.4,-8.1,i,.,.
COCCN1C(=O)C(O)=C(C(=O)c2ccco2)C1c1cccc(Oc2ccccc2)c1 (stereo not given),i,22.6*,0.3,-18.3,-3.3,i,5.7,28.1*
c1ccc2c(c1)-c1cccc3c1c-2cc1ccccc13,.,24.8*,.,.,.,.,-6.7,-3.8
COc1ccccc1C(=O)O/N=C(\c1ccccc1)c1ccncc1,i,3.2,-1.3,8.8,2.0,i,.,.
CSc1nc(N)nc(SCC(=O)c2ccc(C)cc2)c1C#N,i,46.9*,-5.4,-21.0,-11.2,i,7.9,9.8
COc1ccc(C2C(C(=O)Nc3cc(OC)ccc3OC)CCC(=O)N2c2ccc(OC)cc2)cc1 (stereo not given),.,.,.,.,7.1,.,.,.
Cc1ccccc1CNc1ncnc2cc(Cl)ccc12,i,78.9*,-0.5,6.1,10.0,i,82.1*,82.2*
COc1ccc(C(c2nnnn2CCc2ccccc2)N2CCN(C)CC2)cc1OC (stereo not given),.,.,2.3,-41.5,10.9,.,.,.
COc1cccc2c(=S)c(CCC(C)=O)c(C)[nH]c12,i,20.9*,-1.9,-1.9,-7.2,i,5.9,-2.4
COc1cccc(NC(=S)Nc2cc(C)cc(C)n2)c1,i,31.0*,-1.7,-89.7,-40.7,i,30.3*,39.3*
c1ccc(Cn2ccc3ccc(-c4ccc5ccn(Cc6cccc(Oc7ccccc7)c6)c5c4)cc32)cc1,.,.,.,.,-9.9,.,.,.
CCCCCc1ccc(-c2n[nH]c(=O)c3ccccc23)cc1,.,.,.,.,-14.3,.,.,.
SMILES,CHT allo act,NR2E3 ag-1,GalR3 antagonist,NR2E3 ag-2,COUP-TFII inh,CHT block,NR2E3 ag confirm,PPARg-NCOR2 ag
COC(=O)C1CN(C2CC2)CCS(=O)(=O)N1Cc1cn(Cc2ccc(C)cc2)nn1 (stereo not given),.,.,.,.,3.9,.,.,.
C[C@@H]1COc2cc(Br)ccc2S(=O)(=O)N1Cc1cn(CC2CCCCC2)nn1,.,.,.,.,7.8,.,.,.
C[C@H](CCCCC1(C)OCCO1)CCC(=O)N(c1ccccc1)c1ccccc1,.,.,.,.,9.5,.,.,.
COC(=O)C1=C(C)N(C)C(=NCc2ccccc2C(F)(F)F)NC1CCc1ccccc1 (stereo not given),.,.,-1.9,.,3.4,.,.,.
CC(=O)Nc1ccc(NC(=O)C(C)OC(=O)/C(C#N)=C/c2ccc(N(C)C)cc2)cc1 (stereo not given),i,34.0*,-5.8,-46.4,-24.8,i,29.8*,30.3*
O=C(O)c1cc(-c2cccnc2)nc2ccc(Br)cc12,i,56.0*,-6.1,0.3,11.7,i,57.5*,56.7*
C=CCn1c(SCC(=O)OC(C)C)nnc1-c1ccc(C)cc1,.,.,.,.,-23.9,.,.,.
Nc1ccc2nc(-c3ccc(-c4nc5ccc(N)cc5[nH]4)cc3)[nH]c2c1,i,23.6*,-9.4,.,12.0,i,10.0,3.6
O=c1oc2ccccc2cc1-c1ccc(O)cc1,i,-2.0,-2.7,-41.8,-54.0,i,.,.
O=C(O)CSc1nc2ccccc2nc1Cc1ccccc1F,i,53.5*,-6.5,-47.9,2.9,i,34.3*,36.5*
CS(=O)(=O)N[C@@H]1C[C@@H]2O[C@H](CO)CC[C@@H]2O[C@@H]1CCc1ccc(/C=C/c2ccccc2)cc1,.,.,.,.,31.4,.,.,.
CC1NC(=O)NC1CCCCCC(=O)Nc1ccc(F)cc1 (stereo not given),i,85.6*,-3.5,-17.9,-5.7,i,89.3*,90.4*
COC(=O)CCCC[C@H]1SC[C@H]2NC(=O)N[C@]21O,i,63.1*,.,.,.,i,61.3*,47.0*
